# Cneo AK release: Cryptococcus neoformans lysis via adenylate kinase release. C. neoformans lysis, adenylate kinase release luminescence, 4 h; normalised: neutral wells 0, clomiphene wells 100. 360,000 tested, 0.2% active. lysis activity, % at 15 µM;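 active = mean lysis activity across replicates of at least 80%, whatever share of replicates individually reach that level; inactive = mean lysis activity below 80%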
#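 Schedule: static 4 h at 37 °C with compound, 1 h detection; system: C. neoformans cells; benchmarks: Clomiphene as positive control; buffer or medium: fresh YPD medium; measure: luminescence rise reflecting yeast cell lysis; measured by: luminescent adenylate kinase detection reagent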
# S100A4 inh HTS: inhibitors of human S100A4 binding to myosin IIA peptide; P26447; S100A4/TAMRA-MyoIIA peptide fluorescence polarization; inhibition, % at 10.7 µM; 360,000 tested, 0.14% active; AID 652163;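 active = mean inhibition of at least 70% across replicates, with every replicate also reaching that level; inconclusive = mean inhibition reaches 70% but some replicates fall short; inactive = mean inhibition below 70%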
# Target sequence (P26447 whole entry, looked up): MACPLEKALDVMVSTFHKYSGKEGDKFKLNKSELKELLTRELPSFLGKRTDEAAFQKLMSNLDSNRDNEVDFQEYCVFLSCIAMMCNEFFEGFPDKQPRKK
#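 Material: S100A4 monomer protein | Medium: HEPES pH 7.2 with CaCl2, KCl, NaCl, DTT, Triton | Reagent: Labelled myosin peptide probe, 5 nM | Doses: One dose per compound | Times: 5 min incubation before reading | Benchmarks: Neutral control DMSO, positive control TFP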
# MLL AF4-AF9 inh: blocks AF4 peptide binding to human AF9 | inhibition, % at 10 µM | 350,000 tested, 0.47% active | AlphaScreen, biotin-AF4 peptide binding to FLAG-AF9;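 active = every replicate reaching a set inhibition limit, whatever the replicate mean, cut at about 25% in these data; inconclusive = mean inhibition reaches that limit but some replicates miss it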;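 also: 0% = plate neutral control median and 100% = total signal loss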
# Target sequence (P42568 whole entry, looked up): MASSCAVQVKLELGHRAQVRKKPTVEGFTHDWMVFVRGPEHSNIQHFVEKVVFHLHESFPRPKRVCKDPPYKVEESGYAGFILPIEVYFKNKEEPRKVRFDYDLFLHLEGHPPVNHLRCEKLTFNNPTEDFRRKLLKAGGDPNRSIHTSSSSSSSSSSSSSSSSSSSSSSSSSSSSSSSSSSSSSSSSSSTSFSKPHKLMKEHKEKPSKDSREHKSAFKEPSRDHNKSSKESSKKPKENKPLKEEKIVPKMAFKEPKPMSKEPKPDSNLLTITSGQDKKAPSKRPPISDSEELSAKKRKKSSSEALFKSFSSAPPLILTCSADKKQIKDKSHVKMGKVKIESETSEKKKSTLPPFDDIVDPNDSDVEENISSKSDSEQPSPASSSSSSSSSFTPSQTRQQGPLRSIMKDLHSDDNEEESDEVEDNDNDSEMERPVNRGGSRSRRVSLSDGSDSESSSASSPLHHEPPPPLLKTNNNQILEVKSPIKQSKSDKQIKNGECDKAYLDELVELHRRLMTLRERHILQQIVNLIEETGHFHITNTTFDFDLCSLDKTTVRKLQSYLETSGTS
# PfHsp90 set2: growth inhibition of yeast expressing Plasmodium Hsp90; AID 504621; S. cerevisiae expressing PfHsp90, BacTiter-Glo ATP, 48 h; yeast lacking PDR1 and PDR3 efflux regulators; 310,000 tested, 0.32% active; inhibition, % at 9.4 µM;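 active = every replicate shows inhibition above about 80%, whatever the replicate mean, limit read from the data; inconclusive = mean inhibition reaches the set limit but some replicate falls short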;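 also: 0% = DMSO neutral controls and 100% = 20 µM radicicol positive controls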
# rRNA inh HTS: selective bacterial rRNA inhibition in E. coli; 350,000 tested, 1.6% active; GFP signal change (wild-type ribosome), % (test concentration not listed); E. coli WT GFP vs humanized-ribosome RFP mutants, fluorescence, 24 h; stronger effect = lower value; DMSO median 0, no signal -100; AID 720706;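 active = significant combined selectivity score with lowered wild-type GFP, culture density cut under 30%, mutant RFP and density less affected; inactive = any of these conditions unmet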
# DENV2 CPE: protects cells from dengue virus 2 cytopathic effect. DENV2-infected cells, cytopathic effect rescue, plate reader. CPE inhibition, % at 9.99 µM. 350,000 tested, 1.7% active. AID 651640; in the data active = CPE inhibition above about 20%, passing the limit was not always enough; inconclusive = no clear call, values can overlap the other calls; tested in BHK-21 cells;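 also: 0% = median of neutral control wells and 100% = median of positive control wells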
# * = called active by the depositor; ? = inconclusive; nt = no result shown. This is a sample that favours compounds with a hit; in the whole collection about 3.2% have one here.
SMILES,Cneo AK release,S100A4 inh HTS,MLL AF4-AF9 inh,PfHsp90 set2,rRNA inh HTS,DENV2 CPE
C[C@@H](O)C#Cc1cnc2c(c1)C(=O)N([C@@H](C)CO)C[C@H](C)[C@@H](CN(C)C(=O)c1ccncc1)O2,1.9,-3.4,0.0,nt,4.0,5.3
O=C(NNc1nc2cc3c(cc2s1)OCCO3)c1ccccc1,nt,0.6,1.1,2.1,-27.4*,?
CN(C)c1ccc(C=NC(CO)C(O)c2ccc([N+](=O)[O-])cc2)cc1 (configuration not stated),nt,5.2,5.0,-10.7,7.5,-5.5
CN1c2ccc(-c3cccc(C#N)c3)cc2[C@H]2[C@H](CCN2C(=O)CC2CC2)[C@H]1CO,4.2,nt,nt,nt,2.3,nt
Cc1noc(C)c1S(=O)(=O)Nc1ccc2c(c1)C(=O)N([C@H](C)CO)C[C@H](C)[C@@H](CN(C)CC1CC1)OCCCC[C@@H](C)O2,1.8,nt,nt,nt,5.3,6.7
COc1ccc2c(n1)Sc1nc3ccccc3nc1N2,-0.8,1.1,-2.0,89.0*,1.1,-8.8
Cc1noc(C)c1NC(=O)N(C)C[C@@H]1OCCCC[C@H](C)Oc2ccc(NC(=O)NC3CCCCC3)cc2C(=O)N([C@@H](C)CO)C[C@@H]1C,-0.1,-39.4,-8.5,nt,3.2,23.0*
COC(=O)c1[nH]c2cc(OC)c(OC)cc2c1/C=N/Nc1ccccc1,nt,7.4,-5.0,-1.6,-19.1*,4.7
COc1ccc2c3c(n(C)c2c1)[C@H](CO)N(C(=O)c1ccncc1)CC31CCN(S(C)(=O)=O)CC1,nt,-7.7,-4.8,nt,-1.1,-1.8
O=C1CC(N2CCN(c3nc4ccccc4s3)CC2)C(=O)N1Cc1cccs1 (configuration not stated),-3.3,nt,nt,104.6*,nt,nt
COc1ccc2c3c(n(C)c2c1)[C@H](CO)N(S(=O)(=O)c1ccccc1)CC31CCN(C)CC1,nt,6.1,8.4,nt,-4.6,-4.5
CCOc1ccc(-n2nnnc2SCC(=O)Nc2cccc(O)c2)cc1,-1.0,-0.4,27.5*,4.5,-1.1,-0.2
CCCNC(=O)N(C)C[C@@H]1Oc2cc(C#C[C@H](C)O)ccc2S(=O)(=O)N([C@H](C)CO)C[C@H]1C,4.6,-1.5,-0.6,nt,4.3,0.9
CNC(=O)C[C@@H]1CC[C@@H]2[C@@H](COc3ccc(NC(=O)Nc4cccc(Cl)c4)cc3C(=O)N2C)O1,-3.8,5.7,-0.7,nt,nt,3.5
CC(Oc1ccc(F)cc1)C(=O)Nc1nc(-c2ccccn2)cs1 (configuration not stated),4.8,-6.3,1.1,-15.3,-56.7,2.2
O=C(C[C@H]1C=C[C@@H](NC(=O)Nc2ccc(C(F)(F)F)cc2)[C@@H](CO)O1)NCc1ccccn1,nt,-1.0,0.5,nt,-3.1,20.1*
CN1C(=O)[C@@H]2[C@@H](C[C@]3(COc4ccccc4)OC[C@H]2/C3=C\c2ccccc2)C1=O,-1.8,-11.2,3.3,nt,nt,2.1
O=C(NCC1CCCO1)c1ccccc1OCc1ccc(F)cc1 (configuration not stated),-0.5,-69.4,-1.9,22.3,2.7,8.9
COC(=O)[C@@H]1[C@H](CCc2ccccc2)NC(=O)N(Cc2ccccc2)[C@@H]1C,4.5,-2.2,-16.2,-3.7,3.5,68.5*
COC(=O)c1cn(C(=O)c2ccc(C)cc2)c2ccccc12,nt,3.5,-1.4,-9.3,-6.6,2.1
O=C(OCc1cc([N+](=O)[O-])cc2c1OCOC2)c1ccc2ccccc2n1,nt,-8.3,-1.6,29.2,6.4,1.1
CCN(CC(=O)Nc1cccc(OC)c1)CC(=O)Nc1ccc(Br)c(C)c1,-0.2,-4.5,-0.1,19.7,-54.0*,-3.4
CCSC(=S)c1c(C)[nH]n(-c2ccccc2)c1=O,-1.2,-1.5,2.6,-56.4,-43.2*,-2.1
C[C@H]1CN([C@@H](C)CO)C(=O)c2cccc(NC(=O)c3ccncc3)c2O[C@H]1CN(C)Cc1ccc(C(F)(F)F)cc1,0.8,-11.9,-1.2,nt,-1.0,23.6*
CCOC(=O)CSC1=C(C#N)C(c2ccc(Cl)cc2)CC(=O)N1 (configuration not stated),-1.5,-2.8,-1.9,-18.0,-1.7,-7.5
SMILES,Cneo AK release,S100A4 inh HTS,MLL AF4-AF9 inh,PfHsp90 set2,rRNA inh HTS,DENV2 CPE
C[C@H](CO)N1C[C@H](C)[C@@H](CN(C)C(=O)Nc2ccc(C(F)(F)F)cc2)Oc2c(NC(=O)Nc3cccc4ccccc34)cccc2C1=O,nt,nt,nt,nt,-4.9,nt
COc1ccc(NC(=O)Nc2cccc3c2O[C@@H](CN(C)C(=O)Nc2ccc4c(c2)OCO4)[C@@H](C)CN([C@@H](C)CO)C3=O)cc1,-2.0,-1.3,1.5,nt,-5.5,27.1*
COc1ccc(C(=O)CSc2ccc(-c3ccccc3)nn2)cc1,-1.3,nt,nt,-5.8,nt,nt
O=C(Nc1cccc(Cl)c1)N1N=CCC1c1ccccc1 (configuration not stated),5.6,-2.5,-3.3,nt,-26.8*,-6.6
Cc1ccc([C@@H]2CC=C(C(=O)O)[C@H](c3ccc(F)cc3)N2S(=O)(=O)c2ccc(C)cc2)cc1,3.1,-1.4,-2.3,3.7,-9.4,-2.8
Cc1ccc(C(=O)NCC(=O)NCC(c2cccs2)N2CCOCC2)cc1C (configuration not stated),2.9,-0.5,5.6,72.7,3.0,93.4*
CCC(=O)Nc1ccc2c(c1)OC[C@@H](C)N(CC1CC1)C[C@@H](C)[C@@H](OC)CN(C)C2=O,-2.2,1.2,-0.9,nt,2.7,3.1
O=C(c1ccccc1)N1CC[C@@H]2[C@H](CO)Nc3ccc(C#Cc4ccccc4F)cc3[C@@H]21,2.9,-0.3,-3.8,nt,-3.5,7.0
C[C@H]1CN([C@@H](C)CO)C(=O)c2cc(NS(=O)(=O)c3cn(C)cn3)ccc2O[C@@H]1CN(C)C(=O)Nc1ccccc1,-0.9,-1.7,-1.8,nt,0.9,3.7
O=C(Nc1ccccc1F)N1C[C@@H]2[C@H](c3ccccc31)[C@H](CO)N2C(=O)c1ccc(F)cc1,0.7,15.5,-1.3,nt,3.6,34.9*
COC(=O)C[C@@H]1CC[C@H](NS(=O)(=O)c2ccc(OC)cc2)[C@@H](CO)O1,3.2,-2.7,-2.2,nt,1.9,-2.2
N#C/C(=N\Nc1ccc(S(=O)(=O)N2CCCCC2)cc1)C(N)=S,8.0,16.6,2.5,6.5,-31.8*,?
COc1ccc(CN2CC3(CCN(C(=O)C4CCC4)CC3)c3c(n(C)c4cc(OC)ccc34)[C@H]2CO)cc1,nt,nt,nt,nt,4.1,nt
CN1C(C(=O)NCc2ccc(OC(F)(F)F)cc2)CC2Cn3c(nc4ccccc43)C21 (configuration not stated),-3.3,0.1,0.8,5.4,-1.6,32.3*
O=C(COc1ccc2ccc(=O)oc2c1)Nc1ccc(N2CCCCC2)cc1,-0.4,6.6,46.9*,nt,5.5,4.2
